HSP90 inh – inhibitors of HSP90 luciferase refolding in rabbit reticulocyte lysate; luciferase refolding luminescence, 3 h; inhibition, % at 5.6 µM; 0.91% of 290,000 active; AID 1789;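 active = inhibition above the screen-wide mean plus 3 SD, computed separately per campaign, cut at about 16% in these data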;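 note: inhibitors lower the luminescence because luciferase stays unfolded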
STAT3 inh – inhibitors of IL-6 induced STAT3 signaling | 0.89% of 190,000 active | U3A cells, IL-6 STAT3-luciferase reporter, luminescence; host cell line lacks STAT1 | AID 862 | inhibition, % at 5.5 µM;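 active = inhibition above the mean inhibition across all screened compounds plus 3 SD, cut at about 44% in these data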
TRAIL sens C8 – caspase-8 TRAIL sensitization. NB7+C8 cells + TRAIL, ATPlite viability luminescence. inhibition (viability loss, TRAIL sensitization), % at 10 µM. 1% of 360,000 active;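 active = compounds causing at least 50% loss of cell viability in the single-dose screen, relative to plate controls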
FLuc inhib CS – Photinus pyralis luciferase inhibition counter-screen | 1.5% of 200,000 active | inhibition, % at 10 µM | P08659 | ATPLite firefly luciferase biochemical luminescence, 10 min;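 active = inhibition above about 50% when tested at 10 µM, limit read from the data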
Target sequence (P08659 whole entry, looked up): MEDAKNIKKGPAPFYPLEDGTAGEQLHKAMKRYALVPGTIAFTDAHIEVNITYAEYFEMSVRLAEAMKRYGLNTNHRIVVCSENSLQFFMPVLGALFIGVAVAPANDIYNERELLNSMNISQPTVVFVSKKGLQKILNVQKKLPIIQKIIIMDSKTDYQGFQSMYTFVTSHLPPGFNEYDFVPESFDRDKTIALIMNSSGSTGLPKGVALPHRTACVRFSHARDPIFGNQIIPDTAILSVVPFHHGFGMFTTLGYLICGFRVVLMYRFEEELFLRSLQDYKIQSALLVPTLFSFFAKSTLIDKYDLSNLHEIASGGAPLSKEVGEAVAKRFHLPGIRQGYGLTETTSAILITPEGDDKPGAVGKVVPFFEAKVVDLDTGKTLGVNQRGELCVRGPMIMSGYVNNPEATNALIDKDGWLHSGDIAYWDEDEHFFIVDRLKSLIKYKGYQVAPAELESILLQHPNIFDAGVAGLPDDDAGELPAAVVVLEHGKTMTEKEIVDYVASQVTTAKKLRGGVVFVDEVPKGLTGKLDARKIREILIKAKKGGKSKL
PPC-1+TRAIL kill – PPC-1 cancer cell killing with TRAIL present; PPC-1 cells + TRAIL, ATPLite viability luminescence; AID 1443; cell killing (% activity), % at 4 µM or 5 µM; 0.41% of 220,000 active;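 active = cell killing above 50% in the first pass at 4 µM, then a duplicate retest at 5 µM averaging 50% or more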
FLuc stim CS – firefly luciferase counter-screen for stimulation assays | 200,000 tested, under 10 active | P08659 | ATPlite luciferase biochemical, luminescence, 10 min; 0 = ATP-free wells, 1 = DMSO control | activation factor at 10 µM;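 active = luciferase activation factor, scaled between plate controls, of at least 2 with compound at 10 µM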
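System: luciferase plus luciferin reagent, cell-free; medium: PBS as buffer for the ATP substrate; dosing: test compounds dosed from 2 mM stocks in 100% DMSO; timing: 10 min post-reagent at room temperature; measured by: luminescence measurement of luciferase light output; evaluation: luciferase activation, seen as luminescence increase over controls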
PPC1 cytotox – PPC-1 cell cytotoxicity | shares compounds with PPC-1+TRAIL kill | PPC-1 viability, ATPlite luminescence, overnight | cytotoxicity, % at 5 µM | 50% of 1,200 active | AID 1447;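 active = reconfirmed compounds whose average cytotoxicity reaches 50% or more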
Numbers stand for hits; i = inactive; nt = no result given. Rows were chosen to be rich in hits. Some 2.2% of all compounds tested hit in one or more screens of this group.

SMILES	HSP90 inh	STAT3 inh	TRAIL sens C8	FLuc inhib CS	PPC-1+TRAIL kill	FLuc stim CS	PPC1 cytotox
Cc1ccc(-c2nc3c4ccccc4ccn3c2Cc2ccsc2)cc1	nt	nt	i	nt	nt	nt	nt
CCc1ccc(NC(=O)C2C3/C=C\CCCCC32)cc1 (stereo unspecified)	i	i	i	i	i	i	nt
Cc1cc(C)c(C#N)c(SCC(=O)Nc2ccccc2C(N)=O)n1	i	i	i	i	73	i	74
CCCCN(C(=O)CSc1nnc(Nc2ccc(C)c(C)c2)s1)c1c(N)n(Cc2ccccc2)c(=O)[nH]c1=O	i	i	i	63.0	i	i	i
N/C(=N\OC(=O)c1ccc2c(c1)OCO2)c1cccnc1	i	i	82.4	96.6	74.2	i	73.6
COc1ccc(Nc2ccnc3ccccc23)cc1	i	i	i	i	i	i	nt
CCOc1cccc(C(=O)NC(=S)Nc2ccc3c(c2)OCCO3)c1	i	i	i	i	i	i	nt
CN(C)S(=O)(=O)c1ccc(-c2ccccc2)cc1	i	i	i	i	i	i	i
COc1cc(/C=N/Nc2nncc3ccccc23)cc(OC)c1OC	i	nt	i	nt	nt	nt	nt
Cc1cccc2c(C(=O)N3CCCCC3)cc(-c3ccccc3)nc12	i	nt	i	nt	nt	nt	nt
Cc1ccc(S(=O)(=O)NC2CCCC(C(=O)O)C2)cc1 (stereo unspecified)	i	i	i	i	i	i	i
CN(C)c1ccc(/C=N/NC(=O)c2ccn(C)n2)cc1	i	nt	i	nt	i	nt	i
COc1ccc(/C=C/c2cc(C(=O)O)c3ccccc3n2)cc1	i	nt	94.5	nt	95.5	nt	95.5
O=C(Nc1nc2cc3c(cc2s1)OCO3)c1ccc(N2C(=O)CCC2=O)cc1	i	nt	i	nt	i	nt	nt
CCc1ccc(-c2ccc(SCC(=O)NCC3CCCO3)nn2)cc1 (stereo unspecified)	i	i	59.0	80.2	i	i	i
COc1ccc(S(=O)(=O)c2ccc(OC)cc2)cc1	i	i	i	i	i	i	nt
Cc1cccc(Nc2nc3c(s2)CCCC3)c1	i	i	i	i	i	i	nt
Cc1ccc(S(=O)(=O)N(C)c2ccc3c(ncn3C)c2[N+](=O)[O-])cc1	nt	nt	i	nt	nt	nt	nt
Cc1cc(=O)[nH]c(N=N/C(=N/Nc2ccc(O)cc2)c2ccccc2)n1	i	i	i	i	i	i	i
O=C(C1CCOCC1)N1CCCC(N2CCN(c3ccc(F)cc3)CC2)C1 (stereo unspecified)	i	nt	i	nt	nt	nt	nt
COc1cc2nc(CN(C)Cc3ccc(C(C)(C)C)cc3)[nH]c(=O)c2cc1OC	i	i	65.0	84.8	58.8	i	58.1
Cc1ccc2nc(NC(=O)c3ccc4ncsc4c3)sc2c1	i	i	i	i	i	i	nt
COC(=O)c1ccc(CNC(=O)C23CC4CC(CC(C4)C2)C3)cc1	i	nt	i	nt	nt	nt	nt
Cc1ccc(-c2nc3cc(N)ccc3o2)c(C)c1	i	i	58	78	i	i	i
O=C(C[C@H]1C[C@H](C(=O)N2CCCCC2)[C@@]2(CCc3ccccc3)c3[nH]c4ccc(Cl)cc4c3CCN2C1=O)NCc1cccc(C(F)(F)F)c1	nt	nt	i	nt	nt	nt	nt
SMILES	HSP90 inh	STAT3 inh	TRAIL sens C8	FLuc inhib CS	PPC-1+TRAIL kill	FLuc stim CS	PPC1 cytotox
COc1ccc(C(=O)NN(C)c2nc(-c3ccccc3)nnc2C(F)(F)F)cc1	i	i	i	i	i	i	nt
O=S1(=O)N=C(Nc2nc3c(s2)CCCC3)c2ccccc21	i	i	75.2	86.8	60.4	i	59.5
Cc1cccc(Cl)c1NC(=O)N1CCCN(c2nc3ccc(Cl)cc3s2)CC1	i	nt	i	nt	i	nt	nt
O=[N+]([O-])c1ccc(CS(=O)c2ccccc2)cc1 (stereo unspecified)	nt	nt	i	nt	nt	nt	nt
COc1ccc(-n2c(C)cc(SC)c(C(C)=O)c2=S)cc1	i	i	i	i	i	i	i
Cc1ccc(S(=O)(=O)N2C[C@H]3[C@H]4C(=O)N(C)C(=O)[C@H]4CC(=O)[C@H]3[C@@H]2c2ccccc2Cl)cc1	nt	nt	i	nt	nt	nt	nt
Cc1ccc2c(c1)C(c1ccccc1)CC(=O)O2 (stereo unspecified)	i	nt	i	nt	i	nt	nt
CCOC(=O)CSc1nc(-c2ccncc2)ccc1C#N	i	i	51	i	i	i	i
O=C(NCc1ccc(Cl)cc1)N1CCc2ccccc2C1	i	nt	i	nt	nt	nt	nt
c1ccc(COc2ccc(OCCn3cncn3)cc2)cc1	i	i	i	i	i	i	i
Cc1nc2cc(Nc3nnc(-c4ccccc4)c4ccccc34)ccc2n1C	i	i	75	92	71	i	70
O=C(Cc1ccsc1)OCC(=O)c1ccccc1	nt	nt	i	nt	nt	nt	nt
Cc1cc(O)c2c(c1)C(=O)[C@@]13Oc4c5c(c(O)c6c(O)cc(C)cc46)C(=O)C[C@H](O)[C@H]5[C@@H]1[C@@H](O)CC(=O)C3=C2O	nt	nt	i	nt	nt	nt	nt
COc1ccc(Cl)cc1NC(=O)CN(C)C(=O)c1cc2c(s1)CCC(C)C2 (stereo unspecified)	nt	nt	i	nt	nt	nt	nt
Cc1cccc(/C=N/Nc2nncc3ccccc23)c1	i	84	79	94	77	i	77
Cc1nc2cc(NC(=O)Nc3cccc4ccccc34)ccc2n1C	i	i	i	56	i	i	i
Cc1cc(OCC(O)CN(C)C(=O)C(C)Oc2ccccc2)ccc1Cl (stereo unspecified)	i	nt	i	nt	nt	nt	nt
Cc1ccccc1N=CC1=C(O)c2ccccc2C1=O	i	99	90	96	84	i	82
Cn1ncc2c(NCCc3ccccc3)nc(Cl)nc21	nt	nt	i	nt	nt	nt	nt
O=C(CN1C(=O)NC2(CCCC2)C1=O)OCCOc1ccc(Cl)cc1Cl	nt	nt	i	nt	nt	nt	nt
O=C(NCC1CCCO1)c1ccc2c(c1)C(=O)N(C1CCCCC1)C2=O (stereo unspecified)	i	i	i	i	i	i	i
CCOc1ccc(C(C)=O)cc1CSC(=N)N	i	i	i	i	i	i	nt
C=CCN(CC=C)S(=O)(=O)c1ccc(NC(=O)COc2ccccc2OC)cc1	i	i	i	i	i	i	i
COc1ccc(/C=C/C(=O)Nc2ccccc2C(=O)O)cc1	45.9	51.2	85.8	95.0	82.7	i	82.6
Cn1nc(-c2ccccn2)nc2c(=O)n(C)c(=O)nc1-2	87	nt	96	nt	i	nt	i
SMILES	HSP90 inh	STAT3 inh	TRAIL sens C8	FLuc inhib CS	PPC-1+TRAIL kill	FLuc stim CS	PPC1 cytotox
CCCOc1ccc(N2C(=O)C3C(C(C)C)NC4(C(=O)c5ccccc5C4=O)C3C2=O)cc1 (stereo unspecified)	i	i	i	i	i	i	i
COC(=O)[C@]12CCCCC=C1N(Cc1cccc3ccccc13)C(=O)[C@H](CC(=O)NCc1ccc(C)o1)C2	nt	nt	i	nt	nt	nt	nt
Nc1cccc(-c2nc3cc(S(=O)(=O)c4ccc5oc(-c6cccc(N)c6)nc5c4)ccc3o2)c1	i	i	i	i	i	i	nt
CCC(NC(=O)c1ccccc1NC(=O)c1ccc(C)cc1)C(=O)O (stereo unspecified)	i	i	i	i	i	i	i
Cc1cccc2c(C(=O)O)cc(-c3cccnc3)nc12	i	i	i	i	i	i	i
COc1ccc(/C=C2\SC(=S)N(CC(=O)OCC(=O)Nc3ccc(C)cc3Cl)C2=O)cc1	i	i	i	i	i	i	nt
Cc1c(/C=N\NC(=O)C2COc3ccccc3O2)c2ccccc2n1C (stereo unspecified)	i	i	i	i	i	i	nt
CSCCCNC(=S)N(C)CC(=O)Nc1ccc(C)cc1	i	i	i	i	i	i	nt
